Source: PubChem (The Scripps Research Institute Molecular Screening Center)
Compounds with a hit are over-represented: about 2.1% of the library has one in this group of screens.
PKA-R2B activ – activates the human PKA-R2B holoenzyme complex. P22694+P31323. PKA-R2B holoenzyme dissociation, Cy5-IP20 fluorescence polarization; R2B truncated from residue 108, S112A mutant; 0% DMSO only, 100% 113 µM cGMP. activation, % at 11.4 µM. actives 0.079% (n = 340,000). AID 504700;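 active = activation above a cutoff set at the mean over all compounds plus 3 SD, cut at about 18% in these data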;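 note: higher means more holoenzyme dissociation and a rise in polarization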
Target sequence (P31323 whole entry, looked up, other chains not shown, the tested form may be a part): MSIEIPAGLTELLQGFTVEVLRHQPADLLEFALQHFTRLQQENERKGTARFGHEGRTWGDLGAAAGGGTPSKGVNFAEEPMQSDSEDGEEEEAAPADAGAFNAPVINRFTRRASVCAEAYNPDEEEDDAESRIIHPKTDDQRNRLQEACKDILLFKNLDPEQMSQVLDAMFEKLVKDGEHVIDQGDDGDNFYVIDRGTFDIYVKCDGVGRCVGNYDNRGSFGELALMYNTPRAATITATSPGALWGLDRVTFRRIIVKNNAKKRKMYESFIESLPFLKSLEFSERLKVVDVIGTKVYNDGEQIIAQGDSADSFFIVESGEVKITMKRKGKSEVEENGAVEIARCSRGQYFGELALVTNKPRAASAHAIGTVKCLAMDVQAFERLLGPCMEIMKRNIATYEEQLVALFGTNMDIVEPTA
IMP-1 inh – inhibitors of Pseudomonas aeruginosa IMP-1 metallo-beta-lactamase; purified IMP-1, nitrocefin hydrolysis, epi-absorbance fluorescence; inhibition, % at 5.6 µM; actives 0.45% (n = 290,000); AID 1556;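 active = inhibition above the mean plus 3 SD of all compounds in the same screening run, cut at about 4.5% in these data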
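System: purified IMP-1; amount: IMP-1 0.2 nM before substrate addition; compound: single dose, 5.6 µM; times: 25 °C, 15 min preincubation, 25 min reaction; signal: Epi-absorbance via hydrolysed-nitrocefin quenching of white-plate fluorescence, 480/530 nm, EDTA stop; benchmarks: DMSO with and without IMP-1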
VIM-2 inh – inhibitors of Pseudomonas aeruginosa VIM-2 metallo-beta-lactamase; inhibition, % at 5.6 µM; purified VIM-2, nitrocefin hydrolysis, epi-absorbance fluorescence; AID 1527; actives 0.89% (n = 290,000);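 active = inhibition above the mean of all tested compounds plus 3 SD, cutoff set per screening run, cut at about 7.5% in these data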;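 note: red hydrolysis product quenches plate fluorescence so inhibitors raise well fluorescence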
PKA-R1A activ – activates the PKA-R1A holoenzyme complex | P00514+P68181 | PKA-R1A dissociation, Cy5-IP20 fluorescence polarization; scaled: DMSO 0%, 113 µM cGMP 100% | activation, % at 11.4 µM | actives 0.083% (n = 340,000) | AID 504707;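 active = percent activation above the mean of all tested compounds plus 3 SD, cut at about 19% in these data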;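 note: higher means more PKAc released from R1A so a rise in polarization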
bovine MsrA act – bovine methionine sulfoxide reductase A activation; activation, % at 10.6 µM; actives 0.3% (n = 360,000); purified bovine MsrA, absorbance read-out; AID 602163; in the data active = activation above about 7.5%
MsrA inh – bovine MsrA inhibition; purified bovine MsrA, absorbance read-out; inhibition, % at 15.5 µM; actives 0.75% (n = 360,000); in the data active = inhibition above about 4.5%
Each line names hits and unclear results; the compound was inactive in the other large screens.

CCOc1ccc(Nc2c3ccccc3nc3ccccc23)cc1	VIM-2 inh 9.6
N=c1c(S(=O)(=O)c2ccccc2)cc2c(=O)n3ccccc3nc2n1CCCN1CCOCC1	VIM-2 inh 9.2
CSc1nc(NCCCO)c2c3c(sc2n1)CN(C)CC3	VIM-2 inh 9.4
O=c1c2ccccc2oc2ccc(NCCCn3ccnc3)cc12	VIM-2 inh 11
Cc1ccccc1NC(=S)NCc1ccc2c(c1)cc(C)n2C	IMP-1 inh 43
Nc1ncc(Br)cc1S(=O)(=O)Nc1ccccc1F	none
N#CC1=C(N)Oc2cc(O)ccc2C1c1cccnc1 (stereo unspecified)	none
C=CC(=O)N1C/C(=C/c2ccc(F)cc2)C(=O)/C(=C\c2ccc(F)cc2)C1	MsrA inh 5.1 (no result: IMP-1 inh, VIM-2 inh)
O=C(c1ccccc1)N(Cc1ccccc1)c1ccccn1	none
COc1ccc(-n2c(=O)[nH]cc(C(=O)Nc3ccc4c(c3)OCCO4)c2=O)cc1	none
CC(Nc1cc(N2CCCC2)ccc1[N+](=O)[O-])c1ccccc1 (stereo unspecified)	none
Cc1ccc(C(=O)/C=C/c2cn(CN3CCN(C)CC3)c3ccccc23)cc1	none
Cc1cc(OCC(=O)NCc2ccccn2)c2c(C)c(C)c(=O)oc2c1	VIM-2 inh 9.0
C=CCn1c(=N)c(S(=O)(=O)c2ccc(C)c(C)c2)cc2c(=O)n3ccccc3nc21	VIM-2 inh 12
CCCCCCC(=O)NN1CCN(C)CC1	IMP-1 inh 8.0
COc1ccccc1-n1c(C)c2c(OC)cccc(=O)c2c1C	VIM-2 inh 9.2
CN(Cc1ccco1)S(=O)(=O)c1nnc(NC(=O)c2ccccc2Cl)s1	VIM-2 inh 9.1
Cc1cccc(CCN2CCN=C2N(C)C)c1	none (no result: IMP-1 inh, VIM-2 inh)
O=C(CN1C(=O)/C(=C2/SC(=S)N(CCS(=O)(=O)O)C2=O)c2ccccc21)Nc1cccc(C(F)(F)F)c1	none (no result: IMP-1 inh, VIM-2 inh)
CN(C(=O)c1ccc2c(c1)OCO2)C1CCS(=O)(=O)C1 (stereo unspecified)	none (no result: IMP-1 inh, VIM-2 inh)
CCOCCCn1c(=N)c(S(=O)(=O)c2ccccc2)cc2c(=O)n3cc(C)ccc3nc21	VIM-2 inh 11
NC(=O)c1ccccc1NC(=O)c1ccc2c(c1)OCO2	none
C(=N\Nc1ncnc2sc3c(c12)CCC3)/c1cccs1	none
CCCCNc1cccc2c1S(=O)(=O)N[C@H](CC(C)C)CO2	none (no result: PKA-R2B activ, IMP-1 inh, VIM-2 inh, PKA-R1A activ, bovine MsrA act)
COc1ccc(N2COC3c4cccc5cccc(c45)C32)cc1 (stereo unspecified)	IMP-1 inh 4.7
O=C1N(O)C2(C=CCCC2)/C(=N\O)C12CCCCC2 (stereo unspecified)	VIM-2 inh 10
Cc1ccc(S(=O)(=O)c2cc3c(=O)n4ccccc4nc3n(CCCN3CCOCC3)c2=N)cc1C	VIM-2 inh 10
Cc1ccc(F)c(S(=O)(=O)NC(=O)C2(C)CCN2C(=O)Cc2ccccc2Cl)c1 (stereo unspecified)	none (no result: PKA-R2B activ, IMP-1 inh, VIM-2 inh, PKA-R1A activ)
COc1cc2c(cc1/C=C/C(=O)O)OC(C)C2 (stereo unspecified)	IMP-1 inh 9.2
O=C(CN1C(=O)/C(=C2\SC(=S)N(CCS(=O)(=O)O)C2=O)c2ccccc21)Nc1cccc(Br)c1	IMP-1 inh 13
O=C(/C=C/c1ccccc1)c1ccccc1	none
c1cnc(SCCOc2cccc3ccccc23)nc1	IMP-1 inh 4.8
CNC(=O)/C(C#N)=C/c1c(N2CCCCCC2)nc2ccccn2c1=O	VIM-2 inh 8.1
Cc1cccc2cc3ccccc3nc12	none (no result: IMP-1 inh, VIM-2 inh)
Cc1ccccc1C(=O)Nc1nnc(S(=O)(=O)N(C)Cc2ccco2)s1	VIM-2 inh 9.8
COc1ccc(NC(=O)C2Cc3c(-c4cccc(F)c4)ccnc3O2)cn1 (stereo unspecified)	none (no result: PKA-R2B activ, IMP-1 inh, VIM-2 inh, PKA-R1A activ)
CC(NC(=O)CSc1nc(C2CC2)n(-c2ccccc2)n1)c1ccco1 (stereo unspecified)	none (no result: IMP-1 inh, VIM-2 inh)
Cc1cc(OC(C)C(=O)NCc2ccncc2)c2c(C)c(C)c(=O)oc2c1 (stereo unspecified)	VIM-2 inh 9.3
